Mdm2 MdmX PPI – human Mdm2/MdmX binding inhibition | O15151+Q00987 | actives 3% (n = 330,000) | SaOS-2 split-luciferase Mdm2/MdmX complementation, luminescence | inhibition, % at 8 µM;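 active = inhibition of at least 50% at 8 µM in the primary screen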
Target sequence (O15151 whole entry, looked up): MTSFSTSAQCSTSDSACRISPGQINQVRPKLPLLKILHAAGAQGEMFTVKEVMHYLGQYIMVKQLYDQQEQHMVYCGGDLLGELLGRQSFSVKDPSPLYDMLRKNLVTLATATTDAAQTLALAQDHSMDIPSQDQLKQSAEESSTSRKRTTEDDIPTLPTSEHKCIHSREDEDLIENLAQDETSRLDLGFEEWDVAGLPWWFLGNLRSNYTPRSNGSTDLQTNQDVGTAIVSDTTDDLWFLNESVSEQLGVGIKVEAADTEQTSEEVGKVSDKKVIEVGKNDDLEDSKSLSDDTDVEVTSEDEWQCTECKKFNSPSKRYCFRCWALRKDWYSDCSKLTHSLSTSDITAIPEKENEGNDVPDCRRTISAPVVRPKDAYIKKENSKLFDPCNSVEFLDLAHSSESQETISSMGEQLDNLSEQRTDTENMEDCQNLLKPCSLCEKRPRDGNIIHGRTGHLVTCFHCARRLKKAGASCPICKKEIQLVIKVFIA
Target sequence (Q00987 whole entry, looked up): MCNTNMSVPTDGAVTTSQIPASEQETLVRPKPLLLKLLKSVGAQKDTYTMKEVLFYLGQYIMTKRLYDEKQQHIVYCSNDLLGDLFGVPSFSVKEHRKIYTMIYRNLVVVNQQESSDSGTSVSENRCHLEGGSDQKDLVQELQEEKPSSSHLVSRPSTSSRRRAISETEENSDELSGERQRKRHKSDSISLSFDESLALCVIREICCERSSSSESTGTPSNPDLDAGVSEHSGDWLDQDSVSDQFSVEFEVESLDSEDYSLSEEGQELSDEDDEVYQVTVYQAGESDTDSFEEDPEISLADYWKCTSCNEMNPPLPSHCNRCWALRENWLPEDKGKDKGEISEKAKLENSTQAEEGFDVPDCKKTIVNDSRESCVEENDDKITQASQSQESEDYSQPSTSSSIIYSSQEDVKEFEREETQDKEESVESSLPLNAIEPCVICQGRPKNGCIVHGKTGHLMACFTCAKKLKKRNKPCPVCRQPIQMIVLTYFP
VIM-2 inhibitor – blocks Pseudomonas aeruginosa VIM-2 metallo-beta-lactamase. actives 0.89% (n = 290,000). inhibition, % at 5.6 µM. purified VIM-2, nitrocefin hydrolysis, epi-absorbance fluorescence;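 active = inhibition above the mean of all tested compounds plus 3 SD, cutoff set per screening run, cut at about 7.5% in these data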;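 note: red hydrolysis product quenches plate fluorescence so inhibitors raise well fluorescence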
697 NFkB inh – inhibitors of the PMA/ionomycin-induced NF-kB reporter in 697 B cells; AID 435022; 697 B-cell NF-kB luciferase reporter, 16 h; actives 0.33% (n = 330,000); inhibition, % at 4 µM; in the data active = inhibition above about 35%
Jurkat NFkB inh – inhibitors of the PMA/ionomycin-induced NF-kB reporter in Jurkat cells; PMA/ionomycin-induced NF-kB luciferase reporter, luminescence; inhibition, % at 4 µM; actives 0.53% (n = 330,000); in the data active = inhibition above about 50%
aSyn 5UTR inh – 5' untranslated region of α-synuclein, MLPCN primary screen; alpha-synuclein 5'UTR reporter, inhibitor activity; inhibition, % (tested at 7.5 µM); actives 0.82% (n = 300,000); AID 1813; in the data active = inhibition above about 60%;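 note: H4 neuroglioblastoma cells stably carrying SNCA 5'UTR luciferase fusion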
IMP-1 inhibitor – blocks Pseudomonas aeruginosa IMP-1 metallo-beta-lactamase; purified IMP-1, nitrocefin hydrolysis, epi-absorbance fluorescence; inhibition, % at 5.6 µM; actives 0.45% (n = 290,000); AID 1556;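 active = inhibition above the mean plus 3 SD of all compounds in the same screening run, cut at about 4.5% in these data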
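Material – recombinant IMP-1 enzyme, purified · Amount – IMP-1 0.2 nM before substrate addition · Medium – HEPES buffer pH 7.1 with ZnSO4 and Brij 35 · Timing – 25 °C, 15 min preincubation, 25 min reaction · Measured by – plate fluorescence quenching by hydrolysis product, ex 480/em 530 nm · Read-out – percent enzyme inhibition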
Jurkat NFkB conf – inhibitors of the PMA/ionomycin-induced NF-kB reporter in Jurkat cells, retest; actives 27% (n = 2,700); shares compounds with Jurkat NFkB inh; AID 435020; inhibition, % at 4 µM; Jurkat NF-kB luciferase, 16 h;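 active = inhibition reaching about 45% at 4 µM in either replicate, limit read from the data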
697 NFkB conf – inhibitors of the PMA/ionomycin-induced NF-kB reporter in 697 B cells, retest; shares compounds with 697 NFkB inh; 697 B-cell NF-kB luciferase, 16 h; inhibition, % at 4 µM; actives 35% (n = 2,000); AID 449746; in the data active = inhibition mostly above about 28%, no sharp cut-off; inactive = mostly below about 22%
Mdm2 MdmX conf – human Mdm2/MdmX binding inhibition, confirmed | AID 489028 | inhibition, % at 8 µM | shares compounds with Mdm2 MdmX PPI | actives 55% (n = 10,000) | luminescent assay; in the data active = inhibition above about 40%
FLuc counter – inhibits full-length luciferase, flagging false Mdm2/MdmX hits; actives 77% (n = 6,200); SaOS-2 full-length luciferase counterscreen, luminescence; AID 504607; shares compounds with Mdm2 MdmX PPI; inhibition, % at 8 µM;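 active = mean inhibition at 8 µM reaching about 37%, which flags the compound as non-specific, limit read from the data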;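 note: p53-null SaOS-2 cells with luciferase driven by a doxycycline-inducible promoter; compound on cells about two nights before reading with doxycycline added after day one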
Numbers stand for hits; 0 = inactive; - = no result shown. The list is not random: actives were taken first. Their share in the collection is about 4.7%.

SMILES | Mdm2 MdmX PPI | VIM-2 inhibitor | 697 NFkB inh | Jurkat NFkB inh | aSyn 5UTR inh | IMP-1 inhibitor | Jurkat NFkB conf | Mdm2 MdmX conf | FLuc counter | others
O=C(Nc1ccc2ccccc2c1)c1ccccc1O | 0 | 0 | 0 | 0 | 0 | 0 | - | - | - | 697 NFkB conf=0
CC(C)(C)c1ccc(C(=O)Nc2ccc(CC(=O)O)cc2)o1 | 0 | 0 | 84.2 | 59.6 | 110.7 | 0 | 72.9 | - | - | 697 NFkB conf=85.8
CCn1c(C)nc2cc(C(=O)NN=C(C)c3ccc(C#N)cc3)ccc21 | 0 | - | 0 | 0 | - | - | - | - | -
Cn1nccc1C(=O)NC1CCCc2c1cnn2-c1ccc(C(C)(C)C)cc1 (configuration not stated) | 0 | 0 | 44.4 | 65.7 | 0 | 0 | 71.1 | - | - | 697 NFkB conf=103.5
CCN(C(=O)c1ccc(C(C)(C)C)cc1)c1nnc(Cn2nnc3ccccc32)s1 | 0 | 0 | 96 | 57 | 0 | 0 | 69 | - | - | 697 NFkB conf=91
CS(=O)(=O)Nc1ccc(C(=O)Nc2ccc3ccccc3c2)cc1 | 0 | 0 | 0 | 0 | 0 | 0 | 0 | - | - | 697 NFkB conf=0
Cc1cc(OCC(=O)NC2CC2)c2c(C)c(C)c(=O)oc2c1 | 0 | 0 | 35.8 | 0 | 0 | 0 | - | - | - | 697 NFkB conf=29.3
CN(C)C(=O)c1cc(C(=O)Cc2ccccc2)c[nH]1 | 0 | 0 | 0 | 0 | 0 | 0 | - | - | -
C=CC(=O)Nc1ccc(Nc2nc(NC3CCC(N(C)C)CC3)nc3c2ncn3C(C)C)cc1 (configuration not stated) | 96 | - | 97 | 100 | - | - | 97 | 100 | 52 | 697 NFkB conf=80
C=CCCC(=O)Nc1nc(C)c(-c2csc(Nc3ccccc3OC)n2)s1 | 60 | 0 | 0 | 53 | 0 | 0 | 0 | 56 | 56
CN(C)CC(C(=O)c1ccccc1)c1ccccc1 (configuration not stated) | 100 | 0 | 0 | 0 | 0 | 0 | - | 85 | 52 | 697 NFkB conf=0
CCN(CC)c1ccc2cc(C(=O)Nc3ccccn3)c(=O)oc2c1 | 0 | 0 | 0 | 0 | 0 | 0 | 0 | - | - | 697 NFkB conf=0
Cc1ccc(Nc2cc(C)nn2-c2nc(C)cc(=O)[nH]2)cc1 | 98 | 0 | 0 | 97 | 0 | 0 | 68 | 100 | 0
CCCc1nc2oc3c(NCCCN(C)C)ncnc3c2c2c1CCCC2 | 100 | 12 | 0 | 90 | 108 | 0 | 0 | 85 | 52
CCN(CC)S(=O)(=O)c1ccc(Oc2ccc(S(=O)(=O)N(CC)CC)cc2)cc1 | 0 | 0 | 84 | 55 | 0 | 0 | 75 | - | - | 697 NFkB conf=87
Cc1cccc(N2CCN(C(=O)c3c(-c4ccccc4Cl)noc3C)CC2)c1C | 59 | 0 | 0 | 67 | 0 | 0 | 51 | 76 | 71
c1ccc2sc(-c3ccc4c(c3)OCO4)nc2c1 | 0 | 0 | 0 | 0 | - | 0 | - | - | - | 697 NFkB conf=0
CC(OC(=O)Cn1cnc2c1c(=O)n(C)c(=O)n2C)C(=O)NC1(C#N)CCCCC1 (configuration not stated) | 0 | - | 0 | 0 | - | - | - | - | -
C(=N\Nc1nc(-c2ccccn2)nc2ccccc12)/c1ccccc1 | 80 | 0 | 0 | 101 | 0 | 0 | 0 | 89 | 0
COc1cccc([C@@H]2Oc3ccc(OC)cc3C(=O)[C@H]2OC(=O)Nc2cc(OC)c(OC)c(OC)c2)c1 | 0 | 0 | 0 | 0 | - | 0 | - | - | -
N=c1c(C(=O)NCc2ccc(F)cc2)cc2c(=O)n3ccccc3nc2n1Cc1ccco1 | 100 | 0 | 0 | 59 | 0 | 0 | 0 | 61 | 0
Cc1ccc2c(c1)N(C)/C(=C/c1cccc[n+]1C)S2 | 79 | 0 | 0 | 75 | 0 | 0 | 0 | 74 | 64
COc1ccc(-c2noc(-c3ccccc3F)n2)cc1 | 0 | 0 | 0 | 0 | 0 | 0 | 0 | - | - | 697 NFkB conf=0
Cc1cc(C(=O)COC(=O)C2=NNC(=O)CC2)c(C)n1-c1ccc(OC(F)F)cc1 | 0 | 0 | 0 | 0 | 0 | 0 | - | - | -
CCc1ccc2oc(-c3cccc(N)c3)nc2c1 | 0 | 0 | 0 | 0 | 0 | 0 | - | - | - | 697 NFkB conf=0
SMILES | Mdm2 MdmX PPI | VIM-2 inhibitor | 697 NFkB inh | Jurkat NFkB inh | aSyn 5UTR inh | IMP-1 inhibitor | Jurkat NFkB conf | Mdm2 MdmX conf | FLuc counter | others
Cc1cccc(NC(=O)CSc2nc3ccccc3nc2N2CC(C)OC(C)C2)c1 (configuration not stated) | 0 | 0 | 0 | 0 | 0 | 0 | - | - | -
CCCCn1c(N)c(N(CC(C)C)C(=O)c2ccc(OCc3c(C)noc3C)cc2)c(=O)[nH]c1=O | 0 | - | 0 | 0 | 0 | - | - | - | -
COc1ccc(/C=N/NC(=O)c2cccnc2)cc1Cn1nc([N+](=O)[O-])c(Br)c1C | 0 | 0 | 0 | 52 | 0 | 0 | 0 | - | -
Clc1ccc(-c2cn3cc(Cl)ccc3n2)cc1 | 0 | 0 | 0 | 0 | 0 | 0 | - | - | - | 697 NFkB conf=0
CC(C)c1ccc(NC(=O)c2ccc(Br)o2)cc1 | 0 | 0 | 0 | 0 | 0 | 0 | 0 | - | - | 697 NFkB conf=0
COc1ccc(-c2cc(-c3ccc(OC)c(OC)c3)n[nH]2)c(O)c1 | 0 | 0 | 0 | 0 | 0 | 0 | - | - | -
CC(C)(C)N1C(=O)Cc2c1nc(N)c1c(N)nc(N3CCCCC3CO)c(C#N)c21 (configuration not stated) | 68 | 0 | 0 | 56 | 0 | 0 | 0 | 0 | -
Cn1cccc1/C=C1\SC(=Nc2ccc(O)cc2)NC1=O | 68 | 0 | 0 | 56 | 0 | 0 | 0 | 62 | 160
Cc1ccc(Cn2ccsc2=NC(=O)CCl)cc1 | 99 | 0 | 94 | 78 | - | 0 | 51 | 99 | 59 | 697 NFkB conf=98
CC1(C)CC(NC(=O)c2ccc(Cl)c(S(=O)(=O)N(Cc3ccccc3)c3ccccc3)c2)CC(C)(C)N1 | 99 | - | 0 | 71 | 0 | - | 0 | 93 | 48
CC(=O)c1sc2c(c1OC(=O)c1ccc(Cl)cc1Cl)c(=O)n(-c1ccccc1)c(=S)n2-c1ccccc1 | 95 | 0 | 0 | 69 | 101 | 0 | 87 | 92 | 0
CCCn1c(SCC(=O)Nc2cc(C)on2)n[nH]c1=O | 0 | - | 0 | 0 | - | - | - | - | -
COC(=O)c1cc(C(=O)c2ccccc2)n2c(=O)/c(=C\N(C)C)sc12 | 0 | 0 | 0 | 0 | 0 | 0 | - | - | -
COc1ccc2c(c1)N(C)/C(=C/c1cccc[n+]1C)S2 | 72 | 0 | 0 | 61 | 0 | 0 | 0 | 0 | 64
O=C(O)/C=C/c1ccc(S(=O)(=O)Nc2ccc(OCc3ccccc3)cc2)cc1 | 0 | 0 | 0 | 0 | 0 | 0 | - | - | -
O=C(Nc1ccc(N2CCCCC2)c(Cl)c1)c1cccnc1 | 66 | 0 | 0 | 0 | 0 | 0 | 0 | 46 | 50 | 697 NFkB conf=0
Fc1ccc(-c2nc3n(n2)Cc2ccccc2-3)cc1 | 0 | 0 | 0 | 0 | - | 0 | - | - | -
COc1nc(Nc2nc3ccccc3c(=O)[nH]2)nc2ccc(C)cc12 | 65 | 0 | 0 | 81 | 90 | 0 | 0 | 43 | 76

From PubChem BioAssay
